Measurements as given in ChEMBL document CHEMBL2417552, “Screen of pseudopeptidic inhibitors of human sirtuins 1-3: two lead compounds with antiproliferative effects in cancer cells” (J Med Chem, 2013).
Active and inactive are the calls of the source. The rule behind the calls is not given here.

Tests used:
MCF7 [1] = test: Cell cycle arrest in human MCF7 cells assessed as accumulation at G2 phase at 100 uM after 18 hrs by propidium iodide staining-based FACS flow cytometric analysis (reference value: 14.7%); type: functional
[2] = molecular target: T1, NAD-dependent protein deacetylase sirtuin-1 (Homo sapiens, UniProt Q96EB6); test: Inhibition of human recombinant GST-tagged SIRT1 using KI177 as substrate preincubated for 5 mins followed by enzyme addition measured after 1 hr by fluorescence assay
T1 sequence (Q96EB6 whole entry): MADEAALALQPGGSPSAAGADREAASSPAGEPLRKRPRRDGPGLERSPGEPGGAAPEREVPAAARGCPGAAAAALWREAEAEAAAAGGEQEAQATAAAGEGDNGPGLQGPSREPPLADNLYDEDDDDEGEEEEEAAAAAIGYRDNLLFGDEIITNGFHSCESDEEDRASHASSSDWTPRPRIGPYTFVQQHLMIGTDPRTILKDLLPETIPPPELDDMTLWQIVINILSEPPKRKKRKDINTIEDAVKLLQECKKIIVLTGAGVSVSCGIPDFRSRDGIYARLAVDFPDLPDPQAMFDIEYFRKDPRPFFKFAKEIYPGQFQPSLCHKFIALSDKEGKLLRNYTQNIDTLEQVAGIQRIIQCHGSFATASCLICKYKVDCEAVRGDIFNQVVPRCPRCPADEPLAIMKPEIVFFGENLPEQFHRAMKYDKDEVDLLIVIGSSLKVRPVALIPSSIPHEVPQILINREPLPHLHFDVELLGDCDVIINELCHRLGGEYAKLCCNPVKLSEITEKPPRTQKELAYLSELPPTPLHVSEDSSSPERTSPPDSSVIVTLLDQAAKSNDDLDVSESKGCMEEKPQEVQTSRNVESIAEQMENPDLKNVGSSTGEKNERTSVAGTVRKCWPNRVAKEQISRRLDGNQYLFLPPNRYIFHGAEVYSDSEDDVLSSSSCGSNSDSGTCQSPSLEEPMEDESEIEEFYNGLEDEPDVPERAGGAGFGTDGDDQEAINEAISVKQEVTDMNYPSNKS
Outline: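 Fluor de Lys deacetylation assay. […] Mix preincubated 5 min at room temperature, started with enzyme, run 1 h at 37°C. Developer with 2 mM nicotinamide then added for 45 min at 37°C before fluorescence reading.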

A549 [3] = test: Growth inhibition of human A549 cells at >= 50 uM after 48 hrs by sulforhodamine B assay; type: functional, cell-based
[4] = Cytotoxicity against human ARPE19 cells at 20 uM by LDH assay; type: cell-based; conditions: arpe-19, 20 µM
[5] = molecular target: T2, NAD-dependent protein deacetylase sirtuin-1 (Homo sapiens) (UniProt Q96EB6); conditions: at 50 µM
T2 sequence (whole entry): T1 sequence (Q96EB6 whole entry)

[6] = molecular target: T2, NAD-dependent protein deacetylase sirtuin-1 (Homo sapiens); test: Inhibition of SIRT1 in etoposide-induced human ARPE19 cells assessed as increase in p53 acetylation at Lys382 at 20 uM after 5 hrs by Western blotting analysis; type: cell-based
Outline: (§1)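 ARPE-19 or SH-SY5Y cells seeded 24 h ahead, then given 20 μM compound and 100 μM etoposide together for 5 h before harvest. Acetylated p53 detected by Western blot. Mean ± SEM of 2 independent experiments.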

A549 [7] = test: Cell cycle arrest in human A549 cells assessed as accumulation at S phase at 100 uM after 18 hrs by propidium iodide staining-based FACS flow cytometric analysis (reference value: 17.8%); type: functional
[8] = molecular target: T2, NAD-dependent protein deacetylase sirtuin-1 (Homo sapiens); test: Inhibition of SIRT1 in etoposide-induced human MCF7 cells assessed as increase in p53 acetylation at Lys382 at 50 uM after 5 hrs by Western blotting analysis; type: cell-based
Outline: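 MCF-7 cells seeded 24 h ahead, then given 50 μM compound and 100 μM etoposide together for 5 h before harvest. Acetylated p53 detected by Western blot; run once per compound.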

[9] = molecular target: T3, NAD-dependent protein deacetylase sirtuin-3, mitochondrial (Homo sapiens) (UniProt Q9NTG7); conditions: at 50 µM;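 also: recombinant His-tagged human SIRT3 with KI179 substrate, fluorescence read after 1 h, inhibition expressed relative to control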
T3 sequence (whole entry): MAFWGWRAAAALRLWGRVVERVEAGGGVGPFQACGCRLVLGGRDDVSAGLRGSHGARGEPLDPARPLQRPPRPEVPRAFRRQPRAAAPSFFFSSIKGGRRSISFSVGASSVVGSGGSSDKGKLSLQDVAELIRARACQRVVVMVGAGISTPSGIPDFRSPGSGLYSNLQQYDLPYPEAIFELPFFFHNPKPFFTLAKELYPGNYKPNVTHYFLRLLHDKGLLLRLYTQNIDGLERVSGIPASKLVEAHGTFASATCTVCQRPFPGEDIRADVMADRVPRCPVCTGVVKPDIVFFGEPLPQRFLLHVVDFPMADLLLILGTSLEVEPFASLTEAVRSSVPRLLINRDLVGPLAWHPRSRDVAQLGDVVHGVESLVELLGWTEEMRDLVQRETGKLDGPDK

A549 [10] = test: Cytotoxicity against human A549 cells assessed as cell death at 100 uM after 18 hrs by propidium iodide staining-based FACS flow cytometric analysis; type: functional
MCF7 [11] = test: Cell cycle arrest in human MCF7 cells assessed as accumulation at S phase at 100 uM after 18 hrs by propidium iodide staining-based FACS flow cytometric analysis (reference value: 12.6%); type: functional
A549 [12] = test: Cell cycle arrest in human A549 cells assessed as accumulation at G1 phase at 100 uM after 18 hrs by propidium iodide staining-based FACS flow cytometric analysis (reference value: 62.3%); type: functional
MCF7 [13] = test: Cytotoxicity against human MCF7 cells assessed as cell death at 100 uM after 18 hrs by propidium iodide staining-based FACS flow cytometric analysis; type: functional
A549 [14] = test: Cell cycle arrest in human A549 cells assessed as accumulation at G2 phase at 100 uM after 18 hrs by propidium iodide staining-based FACS flow cytometric analysis (reference value: 19.4%); type: functional
MCF7 [15] = test: Cell cycle arrest in human MCF7 cells assessed as accumulation at G1 phase at 100 uM after 18 hrs by propidium iodide staining-based FACS flow cytometric analysis (reference value: 67.6%); type: functional
MCF7 [16] = test: Growth inhibition of human MCF7 cells at >= 50 uM after 72 hrs by sulforhodamine B assay
[17] = molecular target: T2, NAD-dependent protein deacetylase sirtuin-1 (Homo sapiens); test: Inhibition of SIRT1 in etoposide-induced human SH-SY5Y cells assessed as increase in p53 acetylation at Lys382 at 20 uM after 5 hrs by Western blotting analysis; type: cell-based; outline: as §1

COc1ccc(C(=O)CNC(=O)[C@H](CCCCNC(C)=S)NC(=O)OCc2ccccc2)cc1
Activity (MCF7 [1]): 8.7%
IC50 [2]: 890 nM
growth inhibition (GI) (A549 [3]): Active
Activity [4]: Non-toxic
inhibition [5]: 97%
inhibition [6]: Active
Activity (A549 [7]): 7.7%
inhibition [8]: Active
inhibition [9]: 82%
Activity (A549 [10]): inactive
Activity (MCF7 [11]): 5.8%
Activity (A549 [12]): 82.2%
Activity (MCF7 [13]): inactive
Activity (A549 [14]): 9.4%
Activity (MCF7 [15]): 80.5%
growth inhibition (GI) (MCF7 [16]): Active
inhibition [17]: Active
